The target of series [1] is T1, Growth hormone secretagogue receptor type 1 (Homo sapiens, UniProt Q92847). The experiment in a line: Activation of human ghrelin receptor expressed in COS 7 cells using [2-3H]myo-inositol by inositol triphosphate turnover assay. Type of series: functional, cell-based. In outline: (§1)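 Stimulated with seven to nine peptide concentrations, stopped by aspirating medium. Lysate supernatant purified on anion-exchange resin. Emax = difference between constitutive activity and activity at maximal peptide effect; EC50 = half-maximal concentration.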

Series [2] has as its target T1, Growth hormone secretagogue receptor type 1. Briefly: Agonist activity at human ghrelin receptor expressed in COS 7 cells using [2-3H]myo-inositol by inositol triphosphate turnover assay relative to untreated control. Type of series: functional, cell-based. In outline: as §1
Series [3] has the same target. Briefly: Displacement of [125I]-His-ghrelin from human ghrelin receptor expressed in COS7 cells incubated for 75 mins by scintillation counting based assay. In kind it is cell-based, COS-7. On the technique in general: Loss of bound radioactivity is the signal in a displacement assay; it reports binding, not function.
Series [4] has the same target. Briefly: Ratio of EC50 of ghrelin to EC50 of compound at human ghrelin receptor expressed in COS 7 cells using [2-3H]myo-inositol by inositol triphosphate turnover assay. Type of series: functional, cell-based.
The target in series [5] is Growth hormone secretagogue receptor type 1 (Homo sapiens, UniProt Q92847, S123A). The experiment in a line: Agonist activity at FLAG-tagged human ghrelin receptor Ser123:Ala mutant expressed in COS 7 cells using [2-3H]myo-inositol by inositol triphosphate turnover assay. Type of series: functional, cell-based. In outline: (§2)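 COS7 cells transiently or stably (hygromycin B 0.4 mg/mL) transfected with receptor; transient cells exposed 14 h to receptor DNA with metafectene. Day after transfection/seeding, labelled with [2-3H]myo-inositol (2 μCi/mL), then stimulated with seven to nine peptide concentrations; stopped by aspirating medium, lysate supernatant purified on anion-exchange resin. EC50 = half-maximal effect; Emax = difference between constitutive activity and maximal-effect activity.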

Series [6] addresses T1, Growth hormone secretagogue receptor type 1. The experiment in a line: Agonist activity at FLAG-tagged human ghrelin receptor expressed in COS 7 cells using [2-3H]myo-inositol by inositol triphosphate turnover assay. In kind it is functional, cell-based. In outline: as §2
The target in series [7] is Growth hormone secretagogue receptor type 1 (Homo sapiens, UniProt Q92847, F119S). Briefly: Agonist activity at FLAG-tagged human ghrelin receptor Phe119:Ser mutant expressed in COS 7 cells using [2-3H]myo-inositol by inositol triphosphate turnover assay. Type of series: functional, cell-based.
Series [8] relates to Rattus norvegicus. Briefly: Toxicity in rat assessed as decrease in water consumption at 1 nmol, icv measured over 120 mins. Type of series: organism-based. The note with it: in vivo, icv_or_intrathecal, 2 h.
The test system of series [9] is Rattus norvegicus. Briefly: Toxicity in rat assessed as decrease in activity at 1 nmol, icv measured over 120 mins. Type of series: organism-based. The settings on record: in vivo, icv_or_intrathecal, 2 h.

Where a SMILES comes first, the peptide text is derived from it. [ ]: non-standard residue; d: D form. d1Nal = N[C@H](Cc1cccc2ccccc12)C(=O)O; Phg = N[C@H](C(=O)O)c1ccccc1

T1 sequence (Q92847 whole entry): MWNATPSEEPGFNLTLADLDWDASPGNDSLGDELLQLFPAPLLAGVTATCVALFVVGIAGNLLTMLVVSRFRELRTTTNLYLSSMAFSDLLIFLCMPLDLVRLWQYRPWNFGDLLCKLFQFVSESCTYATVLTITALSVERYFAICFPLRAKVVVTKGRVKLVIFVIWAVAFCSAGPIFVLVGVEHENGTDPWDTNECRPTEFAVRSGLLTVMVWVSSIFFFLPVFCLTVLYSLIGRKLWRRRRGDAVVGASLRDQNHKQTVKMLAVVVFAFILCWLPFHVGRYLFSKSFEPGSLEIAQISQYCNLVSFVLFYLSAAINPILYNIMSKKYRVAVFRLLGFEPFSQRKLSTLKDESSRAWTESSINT
Sequence of Growth hormone secretagogue receptor type 1 (Homo sapiens, UniProt Q92847, S123A) (Q92847 whole entry S123A): as the sequence (Q92847 whole entry) above, with S123A counted along it
Sequence of Growth hormone secretagogue receptor type 1 (Homo sapiens, UniProt Q92847, F119S) (Q92847 whole entry F119S): as the sequence (Q92847 whole entry) above, with F119S counted along it

On to `CC(C)C[C@H](NC(=O)[C@H](CC(C)C)NC(=O)[C@@H](Cc1cccc2ccccc12)NC(=O)[C@H](Cc1ccccc1)NC(=O)[C@@H](Cc1cccc2ccccc12)NC(=O)[C@@H](N)CCCCN)C(N)=O`, for which the EC50 – broadly, the concentration giving half of the maximal effect – in series [1] is over 1000 nM.

In the case of `CC(C)C[C@H](NC(=O)[C@H](CC(C)C)NC(=O)[C@@H](Cc1cccc2ccccc12)NC(=O)[C@H](Cc1ccccc1)NC(=O)[C@@H](Cc1c[nH]c2ccccc12)NC(=O)[C@@H](N)CCCCN)C(N)=O`, the Emax in [2] was 54%. Further, in series [3], the affinity, expressed as Ki, was 247 nM. The Ratio EC50 in [4] is 12.8.

Consider `CC(C)C[C@H](NC(=O)[C@H](CC(C)C)NC(=O)[C@@H](Cc1ccc2ccccc2c1)NC(=O)[C@H](Cc1ccccc1)NC(=O)[C@@H](Cc1c[nH]c2ccccc12)NC(=O)[C@@H](N)CCCCN)C(N)=O`, for which the Emax in [2] came out at 156%. In addition, the EC50 is 6.7 nM in [5], 7.2 nM in [6] and 13.4 nM in [7]. The Ki (usually the dissociation constant of the complex between target and ligand, obtained from inhibition or displacement) in [3] stood at 234 nM. Further, the Ratio EC50 in [4] turned out to be 9.

As to `CC(C)C[C@H](NC(=O)[C@H](CC(C)C)NC(=O)[C@@H](Cc1ccc(C(=O)c2ccccc2)cc1)NC(=O)[C@H](Cc1ccccc1)NC(=O)[C@@H](Cc1c[nH]c2ccccc12)NC(=O)[C@@H](N)CCCCN)C(N)=O`, the EC50 in series [1] is over 1000 nM. Besides, the IC50 – broadly, the concentration that inhibits the measured activity by half – in series [3] was at least 1000 nM. Further, the Ratio EC50 in series [4] is over 700.

In the case of `CC(C)C[C@H](NC(=O)[C@H](CC(C)C)NC(=O)[C@@H](Cc1c[nH]c2ccccc12)NC(=O)[C@@H](NC(=O)[C@@H](Cc1cccc2ccccc12)NC(=O)[C@@H](N)CCCCN)c1ccccc1)C(N)=O` (H-K[d1Nal][Phg][dW]LL-NH2), the EC50 in series [1] is over 1000 nM.

As for `CC(C)C[C@H](NC(=O)[C@H](CC(C)C)NC(=O)[C@@H](Cc1ccc(-c2ccccc2)cc1)NC(=O)[C@H](Cc1ccccc1)NC(=O)[C@@H](Cc1c[nH]c2ccccc12)NC(=O)[C@@H](N)CCCCN)C(N)=O`, the EC50 in [1] was over 1000 nM. For the same molecule, the IC50 in [3] is at least 1000 nM. Besides, the Ratio EC50 in series [4] was over 700.

`CC(C)C[C@H](NC(=O)[C@H](CC(C)C)NC(=O)[C@H](NC(=O)[C@H](Cc1ccccc1)NC(=O)[C@@H](Cc1c[nH]c2ccccc12)NC(=O)[C@@H](N)CCCCN)C(c1ccccc1)c1ccccc1)C(N)=O`: the EC50 in [1] was over 1000 nM. The same molecule showed an IC50 in [3] of at least 1000 nM. Also, in series [4], the Ratio EC50 is over 700.

In the case of `CC(C)C[C@H](NC(=O)[C@H](CC(C)C)NC(=O)[C@@H](Cc1c[nH]c2ccccc12)NC(=O)[C@H](Cc1ccccc1)NC(=O)[C@@H](Cc1cccc2ccccc12)NC(=O)[C@@H](N)CCCCN)C(N)=O`, the Activity result in the series with Rattus norvegicus [8] and in the series on Rattus norvegicus [9] was “Toxic” each time.
